The values below come from ChEMBL document CHEMBL4257579, “Analogs of penfluridol as chemotherapeutic agents with reduced central nervous system activity” (Bioorg Med Chem Lett, 2018).

Molecules are shown by their SMILES.

The target of series [1] is 5-hydroxytryptamine receptor 5A (Homo sapiens, UniProt P47898). Put plainly: Displacement of [3H]LSD from human 5-HT5A receptor expressed in Flp-In CHO cells by radioligand binding assay. The series is classed as cell-based.
In series [2] the target is 5-hydroxytryptamine receptor 6 (Homo sapiens, UniProt P50406). Put plainly: Displacement of [3H]LSD from human 5-HT6 receptor expressed in HEK cells by radioligand binding assay. The series is classed as cell-based. A general note: Displacement assays read how much labelled ligand stays bound in the presence of the test substance.
In series [3] the target is Sodium-dependent serotonin transporter (Homo sapiens, UniProt P31645). Put plainly: Displacement of [3H]Citalopram from human SERT expressed in HEK cells by radioligand binding assay. The series is classed as cell-based.
In series [4] the target is Histamine H1 receptor (Homo sapiens, UniProt P35367). The experiment in a line: Displacement of [3H]Pyrilamine from human H1 receptor expressed in HEK cells by radioligand binding assay relative to control. Also on record: concentration or dose not given beside the values. The conditions noted are these: concentration not given here. The format is cell-based.
Series [5] can be described thus: Drug distribution in C57BL/6J mouse adipose tissue at 5 mg/kg, ip treated daily for 7 consecutive days measured after 24 hrs post last dose by LC/MS/MS analysis. The series is classed as ADME, organism-based. The conditions noted are these: in vivo. Put shortly:
(§1)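 Female C57BL6 mice dosed 5 mg/kg i.p. once daily for seven consecutive days; sacrificed 24 h after last injection, organs stored at −80 °C. Plasma, brain, lungs and adipose tissue analysed by LC-MS/MS for drug concentration (nM); n = 5.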

A short description of series [6]: Drug distribution in C57BL/6J mouse brain at 5 mg/kg, ip treated daily for 7 consecutive days measured after 24 hrs post last dose by LC/MS/MS analysis. The series is classed as ADME, organism-based. The conditions noted are these: in vivo. An outline of the steps: as §1
For series [7], the system named is Mus musculus. The experiment in a line: Toxicity in C57BL/6J mouse assessed as effect on brain weight at 5 mg/kg, ip treated daily for 7 consecutive days measured after 24 hrs post last dose. The series is classed as organism-based. The conditions noted are these: in vivo. An outline of the steps: (§2)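 Female C57BL6 mice treated 5 mg/kg i.p. once daily for seven days; killed 24 h after final injection and organs collected and weighed.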

Series [8] in a line: Tmax in C57BL/6J mouse brain at 10 mg/kg, ip treated daily for 7 consecutive days by LC/MS/MS analysis. The series is classed as ADME, organism-based.
Series [9] concerns Mus musculus. Put plainly: Toxicity in C57BL/6J mouse assessed as electrolytes level at 5 mg/kg, ip treated daily for 7 consecutive days measured after 24 hrs post last dose […]. The format is organism-based. The conditions noted are these: in vivo. An outline of the steps: (§3)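 Female C57BL6 mice given 5 mg/kg i.p. daily for 7 days; blood taken at sacrifice 24 h after last dose for clinical chemistry panel: electrolytes, minerals, total protein, albumin, globulin, A/G ratio, BUN, ALT, AST, GLDH, cholestasis markers, ALP, bilirubin, amylase, creatine kinase.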

Series [10] has as its system Mus musculus. The experiment in a line: Toxicity in C57BL/6J mouse assessed as minerals level at 5 mg/kg, ip treated daily for 7 consecutive days measured after 24 hrs post last dose […]. The format is organism-based. The conditions noted are these: in vivo. Put shortly: as §3
The subject of series [11] is Mus musculus. The experiment in a line: Toxicity in C57BL/6J mouse assessed as total protein level at 5 mg/kg, ip treated daily for 7 consecutive days measured after 24 hrs post last dose […]. The format is organism-based. The conditions noted are these: in vivo. An outline of the steps:
as §3

In series [12] the test system is Mus musculus. The experiment in a line: Toxicity in C57BL/6J mouse assessed as albumin level at 5 mg/kg, ip treated daily for 7 consecutive days measured after 24 hrs post last dose […]. The series is classed as organism-based. The conditions noted are these: in vivo. An outline of the steps: as §3
The test system of series [13] is Mus musculus. The experiment in a line: Toxicity in C57BL/6J mouse assessed as globulin level at 5 mg/kg, ip treated daily for 7 consecutive days measured after 24 hrs post last dose […]. The series is classed as organism-based. As to conditions: in vivo; call rule not given here. An outline of the steps: as §3
Series [14] has as its system Mus musculus. Put plainly: Toxicity in C57BL/6J mouse assessed as ratio of albumin to globulin level at 5 mg/kg, ip treated daily for 7 consecutive days measured after 24 hrs post last dose […]. The conditions noted are these: in vivo. The series is classed as organism-based. Put shortly: as §3
Series [15] has as its system Mus musculus. Put plainly: Toxicity in C57BL/6J mouse assessed as alanine aminotransferase level at 5 mg/kg, ip treated daily for 7 consecutive days measured after 24 hrs post last dose […]. The series is classed as organism-based. The conditions noted are these: in vivo. Put shortly: as §3
For series [16], the system named is Mus musculus. Put plainly: Toxicity in C57BL/6J mouse assessed as aspartate aminotransferase level at 5 mg/kg, ip treated daily for 7 consecutive days measured after 24 hrs post last dose […]. The format is organism-based. As to conditions: in vivo. Put shortly: as §3
Series [17] relates to Mus musculus. Put plainly: Toxicity in C57BL/6J mouse assessed as increase in glutamate dehydrogenase level at 5 mg/kg, ip treated daily for 7 consecutive days measured after 24 hrs post last dose […]. As to conditions: in vivo. The series is classed as organism-based. An outline of the steps: as §3
Series [18] relates to Mus musculus. The experiment in a line: Toxicity in C57BL/6J mouse assessed as cholestasis level at 5 mg/kg, ip treated daily for 7 consecutive days measured after 24 hrs post last dose […]. The series is classed as organism-based. The conditions noted are these: in vivo. Put shortly:
as §3

The test system of series [19] is Mus musculus. The experiment in a line: Toxicity in C57BL/6J mouse assessed as reduction in alkaline phosphatase level at 5 mg/kg, ip treated daily for 7 consecutive days measured after 24 hrs post last dose […]. The format is organism-based. As to conditions: in vivo. Put shortly: as §3
In series [20] the test system is Mus musculus. Put plainly: Toxicity in C57BL/6J mouse assessed as bilirubin level at 5 mg/kg, ip treated daily for 7 consecutive days measured after 24 hrs post last dose […]. The series is classed as organism-based. The conditions noted are these: in vivo. Put shortly: as §3
For series [21], the system named is Mus musculus. Put plainly: Toxicity in C57BL/6J mouse assessed as amylase level at 5 mg/kg, ip treated daily for 7 consecutive days measured after 24 hrs post last dose […]. The series is classed as organism-based. The conditions noted are these: in vivo. Put shortly: as §3
Series [22] has as its system Mus musculus. Put plainly: Toxicity in C57BL/6J mouse assessed as creatine kinase level at 5 mg/kg, ip treated daily for 7 consecutive days measured after 24 hrs post last dose […]. The series is classed as organism-based. As to conditions: in vivo. An outline of the steps:
as §3

The subject of series [23] is Mus musculus. Put plainly: Toxicity in C57BL/6J mouse assessed as effect on kidney weight at 5 mg/kg, ip treated daily for 7 consecutive days measured after 24 hrs post last dose. The conditions noted are these: in vivo. The format is organism-based. Put shortly:
as §2

Series [24] relates to Mus musculus. The experiment in a line: Toxicity in C57BL/6J mouse assessed as effect on spleen weight at 5 mg/kg, ip treated daily for 7 consecutive days measured after 24 hrs post last dose. The conditions noted are these: in vivo. The format is organism-based. Put shortly:
as §2

The test system of series [25] is Mus musculus. Put plainly: Toxicity in C57BL/6J mouse assessed as effect on heart weight at 5 mg/kg, ip treated daily for 7 consecutive days measured after 24 hrs post last dose. As to conditions: in vivo. The series is classed as organism-based. An outline of the steps: as §2
Series [26] concerns Mus musculus. The experiment in a line: Toxicity in C57BL/6J mouse assessed as effect on lung weight at 5 mg/kg, ip treated daily for 7 consecutive days measured after 24 hrs post last dose. The series is classed as organism-based. The conditions noted are these: in vivo. Put shortly: as §2
Series [27] deals with Mus musculus. Put plainly: Toxicity in C57BL/6J mouse assessed as effect on liver weight at 5 mg/kg, ip treated daily for 7 consecutive days measured after 24 hrs post last dose. The series is classed as organism-based. The conditions noted are these: in vivo. An outline of the steps: as §2
Series [28] deals with Mus musculus. Put plainly: Toxicity in C57BL/6J mouse assessed as decrease in blood urea nitrogen level at 5 mg/kg, ip treated daily for 7 consecutive days measured after 24 hrs post last dose […]. As to conditions: in vivo.
The target in series [29] is Alpha-2C adrenergic receptor (Homo sapiens, UniProt P18825). The experiment in a line: Displacement of [3H]Rauwolscine from human alpha 2C adrenergic receptor expressed in MDCK cells by radioligand binding assay. The series is classed as cell-based. An outline of the steps: (§4)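 Ki values were calculated from the radioligand displacement data.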
Series [30] concerns the target Alpha-2B adrenergic receptor (Homo sapiens, UniProt P18089). The experiment in a line: Displacement of [3H]Rauwolscine from human alpha 2B adrenergic receptor expressed in HEK293T cells by radioligand binding assay. The format is cell-based. An outline of the steps: as §4
Series [31] concerns the target Alpha-1D adrenergic receptor (Homo sapiens) (UniProt P25100). Put plainly: Displacement of [3H]Prazosin from human alpha 1D adrenergic receptor expressed in HEK cells by radioligand binding assay relative to control. The series is classed as cell-based. As to conditions: concentration not given here.
Series [32] concerns the target Alpha-2C adrenergic receptor (Homo sapiens) (UniProt P18825). Put plainly: Displacement of [3H]Rauwolscine from human alpha 2C adrenergic receptor expressed in MDCK cells by radioligand binding assay relative to control. The format is cell-based. The conditions noted are these: concentration not given here.

Chain of 5-hydroxytryptamine receptor 6 (P50406 whole entry): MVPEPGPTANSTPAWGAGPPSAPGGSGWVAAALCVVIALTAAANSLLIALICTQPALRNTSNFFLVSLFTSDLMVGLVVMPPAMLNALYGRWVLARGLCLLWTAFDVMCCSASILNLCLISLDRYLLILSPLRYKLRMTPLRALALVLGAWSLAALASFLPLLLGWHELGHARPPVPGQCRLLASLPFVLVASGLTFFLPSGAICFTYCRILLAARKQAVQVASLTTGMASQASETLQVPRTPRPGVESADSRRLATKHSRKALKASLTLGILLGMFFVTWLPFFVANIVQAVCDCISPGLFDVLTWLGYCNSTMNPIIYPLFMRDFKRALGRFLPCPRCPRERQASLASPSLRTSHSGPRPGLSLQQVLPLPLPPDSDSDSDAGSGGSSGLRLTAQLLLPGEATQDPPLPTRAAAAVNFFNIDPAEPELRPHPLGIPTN
Chain of Sodium-dependent serotonin transporter (P31645 whole entry): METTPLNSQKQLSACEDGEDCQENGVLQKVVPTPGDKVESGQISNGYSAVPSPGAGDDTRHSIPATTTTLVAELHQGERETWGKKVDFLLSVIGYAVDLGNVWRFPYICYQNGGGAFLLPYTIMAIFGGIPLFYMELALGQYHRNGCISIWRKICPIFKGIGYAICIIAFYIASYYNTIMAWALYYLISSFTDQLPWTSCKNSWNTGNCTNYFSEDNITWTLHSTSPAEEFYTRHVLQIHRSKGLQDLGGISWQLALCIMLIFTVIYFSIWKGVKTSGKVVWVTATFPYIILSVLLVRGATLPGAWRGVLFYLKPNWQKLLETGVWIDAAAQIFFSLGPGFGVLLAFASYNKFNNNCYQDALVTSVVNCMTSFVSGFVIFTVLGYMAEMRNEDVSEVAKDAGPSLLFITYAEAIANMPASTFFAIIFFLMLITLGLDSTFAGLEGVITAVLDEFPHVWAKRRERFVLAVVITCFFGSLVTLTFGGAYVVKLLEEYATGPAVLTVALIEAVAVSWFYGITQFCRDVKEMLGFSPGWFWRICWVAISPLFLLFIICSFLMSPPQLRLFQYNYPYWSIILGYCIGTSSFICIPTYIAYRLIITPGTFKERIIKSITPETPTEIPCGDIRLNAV
Chain of 5-hydroxytryptamine receptor 5A (P47898 whole entry): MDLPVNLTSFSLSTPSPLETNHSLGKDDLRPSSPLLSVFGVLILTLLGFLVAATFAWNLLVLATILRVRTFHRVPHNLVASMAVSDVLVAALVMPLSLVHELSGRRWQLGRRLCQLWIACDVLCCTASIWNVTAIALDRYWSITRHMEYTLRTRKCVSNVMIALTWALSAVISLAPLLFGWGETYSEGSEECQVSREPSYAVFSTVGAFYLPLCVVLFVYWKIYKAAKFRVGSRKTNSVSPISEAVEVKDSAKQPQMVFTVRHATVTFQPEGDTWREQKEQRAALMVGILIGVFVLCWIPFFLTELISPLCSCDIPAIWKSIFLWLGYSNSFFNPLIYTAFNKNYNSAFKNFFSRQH
Chain of Histamine H1 receptor (P35367 whole entry): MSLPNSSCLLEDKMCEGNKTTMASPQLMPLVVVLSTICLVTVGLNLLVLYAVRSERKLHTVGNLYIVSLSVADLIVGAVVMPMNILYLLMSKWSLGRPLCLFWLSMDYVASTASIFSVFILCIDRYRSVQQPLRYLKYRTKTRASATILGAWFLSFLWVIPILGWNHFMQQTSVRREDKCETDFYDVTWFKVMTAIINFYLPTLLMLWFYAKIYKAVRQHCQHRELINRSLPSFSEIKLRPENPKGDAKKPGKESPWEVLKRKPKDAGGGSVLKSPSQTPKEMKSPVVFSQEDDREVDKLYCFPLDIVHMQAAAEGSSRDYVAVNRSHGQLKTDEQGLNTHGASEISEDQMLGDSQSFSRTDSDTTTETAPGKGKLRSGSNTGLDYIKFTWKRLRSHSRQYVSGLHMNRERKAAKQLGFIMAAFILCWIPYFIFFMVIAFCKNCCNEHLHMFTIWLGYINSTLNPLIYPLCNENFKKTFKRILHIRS
Chain of Alpha-2C adrenergic receptor (P18825 whole entry): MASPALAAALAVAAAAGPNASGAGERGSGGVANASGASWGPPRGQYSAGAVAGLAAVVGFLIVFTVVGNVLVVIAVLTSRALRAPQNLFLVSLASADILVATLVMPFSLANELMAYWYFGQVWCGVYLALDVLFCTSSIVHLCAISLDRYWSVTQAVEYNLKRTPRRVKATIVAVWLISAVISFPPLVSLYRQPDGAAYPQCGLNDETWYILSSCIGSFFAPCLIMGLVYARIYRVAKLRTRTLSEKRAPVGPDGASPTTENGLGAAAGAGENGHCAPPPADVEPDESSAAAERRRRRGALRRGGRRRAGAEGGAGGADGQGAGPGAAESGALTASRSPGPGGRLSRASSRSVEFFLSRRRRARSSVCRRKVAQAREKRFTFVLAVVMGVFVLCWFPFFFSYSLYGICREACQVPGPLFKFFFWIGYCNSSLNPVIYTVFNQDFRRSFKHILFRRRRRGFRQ
Chain of Alpha-2C adrenergic receptor (Homo sapiens) (P18825 whole entry): as above
Chain of Alpha-1D adrenergic receptor (Homo sapiens) (P25100 whole entry): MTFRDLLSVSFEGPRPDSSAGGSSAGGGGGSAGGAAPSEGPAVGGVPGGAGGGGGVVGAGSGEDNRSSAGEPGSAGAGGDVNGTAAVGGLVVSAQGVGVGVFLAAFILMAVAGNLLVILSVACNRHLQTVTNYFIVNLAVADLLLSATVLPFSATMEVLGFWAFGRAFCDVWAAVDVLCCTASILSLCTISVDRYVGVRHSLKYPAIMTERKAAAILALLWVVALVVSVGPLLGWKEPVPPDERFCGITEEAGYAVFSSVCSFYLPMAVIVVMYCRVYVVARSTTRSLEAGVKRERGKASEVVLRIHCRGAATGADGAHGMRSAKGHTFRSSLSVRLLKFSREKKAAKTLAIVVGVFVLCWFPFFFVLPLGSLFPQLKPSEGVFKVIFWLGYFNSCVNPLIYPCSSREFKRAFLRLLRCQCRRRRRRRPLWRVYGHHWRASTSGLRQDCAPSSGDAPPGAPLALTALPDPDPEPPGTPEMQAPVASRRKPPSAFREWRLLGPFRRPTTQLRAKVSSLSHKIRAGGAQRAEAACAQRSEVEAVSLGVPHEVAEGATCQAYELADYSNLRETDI
Chain of Alpha-2B adrenergic receptor (P18089 whole entry): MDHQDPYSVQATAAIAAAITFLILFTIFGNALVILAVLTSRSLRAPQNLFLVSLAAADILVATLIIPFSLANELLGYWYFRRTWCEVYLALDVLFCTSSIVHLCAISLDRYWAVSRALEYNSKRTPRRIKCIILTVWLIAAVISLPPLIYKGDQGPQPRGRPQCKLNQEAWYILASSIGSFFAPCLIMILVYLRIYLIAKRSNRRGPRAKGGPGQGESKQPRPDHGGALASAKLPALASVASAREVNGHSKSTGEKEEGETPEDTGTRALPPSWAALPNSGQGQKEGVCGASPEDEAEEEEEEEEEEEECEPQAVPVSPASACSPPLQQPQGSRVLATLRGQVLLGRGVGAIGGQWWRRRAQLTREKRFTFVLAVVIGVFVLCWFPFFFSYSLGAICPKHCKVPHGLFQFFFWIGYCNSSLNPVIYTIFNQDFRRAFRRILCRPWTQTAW

In general, Ki refers to a dissociation constant, usually derived from enzyme kinetics or from competition with a known ligand. On to `OC1(c2ccc(Cl)c(C(F)(F)F)c2)CCN(CCCC(c2ccccc2)c2ccccc2)CC1`, for which the inhibition constant Ki result is “Not Active” in series [1] (cho), 1690 nM in series [2] and 1180 nM in series [3].

The inhibition is the percentage by which the read-out fell short of the control. For `OC1(c2ccc(Cl)c(C(F)(F)F)c2)CCN(CCCN(c2ccc(F)cc2)c2ccc(F)cc2)CC1`, the inhibition constant (Ki) in series [2] was determined as 1680 nM; in series [3], 903 nM. The molecule further displayed an inhibition in [4] of 88.5%.

As to `OC1(c2ccc(Cl)c(C(F)(F)F)c2)CCN(CCCCCc2ccc(F)cc2)CC1`, the inhibition in series [4] is 69.2%.

`OC1(c2ccc(Cl)c(C(F)(F)F)c2)CCN(CCCC=C(c2ccc(F)cc2)c2ccc(F)cc2)CC1` came in with an inhibition in [4] of 64.6%.

As a reminder, the Tmax is the time at which the peak concentration occurs. On to `COc1ccc(N(CCCCN2CCC(O)(c3ccc(Cl)c(C(F)(F)F)c3)CC2)c2ccc(OC)cc2)cc1`, for which the Ki was determined as 4970 nM in series [1] (read-out: Ki), 1400 nM in series [2] and 1310 nM in series [3]. This molecule returned an inhibition in series [4] of 71.9%. Besides, the Drug uptake result in series [5] and in [6] was “Active” in each case. The Activity entry in [7], in [9], in series [10], in series [11], in series [12] and in series [13] was “Non-Toxic” each time. The Activity result in [14], in series [15], in series [16], in series [17], in series [18] and in series [19] was “Non-Toxic” each time. Further, the Activity result in series [20], in series [21], in series [22], in [23], in series [24] and in series [25] was “Non-Toxic” throughout. For the same molecule, the Activity entry in series [26], in series [27] and in series [28] was “Non-Toxic” throughout. In series [8], the time of peak concentration (Tmax) turned out to be 6 h.

On to `OC1(c2ccc(Cl)c(C(F)(F)F)c2)CCN(CCCC(c2ccc(F)cc2)c2ccc(F)cc2)CC1` [PENFLURIDOL], for which the Ki in series [29] was 445 nM; in series [30], 401 nM. Besides, the figures for the inhibition in series [4], in series [31] and in series [32] were 84%, 95.7% and 100%, respectively. In addition, the Drug uptake entry in series [5] is listed as “Active”. Also, the Activity entry in series [17], in [19] and in [28] was “Toxic” throughout.

With `OC1(c2ccc(Cl)c(C(F)(F)F)c2)CCN(CCCCN(c2ccc(F)cc2)c2ccc(F)cc2)CC1`, the Ki came to 4150 nM in series [1] (read-out: Ki), 1670 nM in series [2] and 10000 nM in series [3].

Take `OC1(c2ccc(Cl)c(C(F)(F)F)c2)CCN(CCCCC(c2ccc(F)cc2)c2ccc(F)cc2)CC1`: the Ki in series [1] (read-out: Ki) turned out to be 894 nM; in [2], 1670 nM; in series [3], 428 nM. Moreover, the Drug uptake result in [5] and in [6] was “Active” each time. Also, the Activity result in [7], in series [9], in series [10], in series [11], in [12] and in [13] was “Non-Toxic” in each case. The Activity result in [14], in [15], in [16], in series [17], in series [18] and in series [19] was “Non-Toxic” in each case. Also, the Activity entry in series [20], in [21], in [22], in [23], in series [24] and in [25] was “Non-Toxic” throughout. The Activity result in series [26], in series [27] and in [28] was “Non-Toxic” throughout.
